A short description of assay [1]: Inhibition of IL-6-induced cell adhesion in human U937 cells assessed as reduction in cell adhesion to HT-29 cells at 1 uM relative to control. It counts as functional. The settings on record: U-937.
The nature of assay [2]: Inhibition of TNF-alpha-induced cell adhesion in human U937 cells assessed as reduction in cell adhesion to HT-29 cells at 1 uM relative to control. It counts as functional. The settings on record: U-937.
Assay [3] concerns Rattus norvegicus. Nature of the assay: Anti-colitis activity against TNBS-induced rat model of colitis assessed as increase in colon weight at 1 to 10 mg/kg, po administered for 5 days and measured on day 5. It counts as functional, organism-based. The conditions noted are these: dose 1-10 mg/kg, time 5.0 day. Put shortly:
(§1)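 Rat colitis induced by rectal TNBS. Test agents given orally once daily for 5 days. Read-outs are body weight, colon appearance (congestion, adhesion), and colon tissue weight/length. MPO in colon tissue was measured with an MPO assay kit. Groups were compared against mock control and vehicle-treated TNBS animals, with P < 0.05 taken as significant.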

Assay [4] has as its system Rattus norvegicus. Description: Anti-colitis activity against TNBS-induced rat model of colitis assessed as decrease in congestion at 1 to 10 mg/kg, po administered for 5 days and measured on day 5. It counts as functional, organism-based. The conditions noted are these: dose 1-10 mg/kg, time 5.0 day. In outline:
as §1

Assay [5] relates to Rattus norvegicus. Nature of the assay: Anti-colitis activity against TNBS-induced rat model of colitis assessed as decrease in adhesion at 1 to 10 mg/kg, po administered for 5 days and measured on day 5. In kind it is functional, organism-based. The conditions noted are these: dose 1-10 mg/kg, time 5.0 day. In outline: as §1
For assay [6], the system named is Rattus norvegicus. Description: Anti-colitis activity against TNBS-induced rat model of colitis assessed as increase in body weight administered po for 5 days and measured on day 5. It counts as functional, organism-based. The settings on record: dose 1-10 mg/kg, time 5.0 day. In outline: as §1
Assay [7] concerns Rattus norvegicus. Description: Anti-colitis activity against TNBS-induced rat model of colitis assessed as increase in colon length at 1 to 10 mg/kg, po administered for 5 days and measured on day 5. It counts as functional, organism-based. The conditions noted are these: dose 1-10 mg/kg, time 5.0 day. Put shortly:
as §1

For assay [8], the system named is Rattus norvegicus. Description: Anti-colitis activity against TNBS-induced rat model of colitis assessed as decrease in MPO level in colon at 1 to 10 mg/kg, po administered for 5 days and measured on day 5. In kind it is functional, organism-based. The settings on record: dose 1-10 mg/kg, time 5.0 day. In outline:
as §1

The nature of assay [9]: Inhibition of TNF-alpha-induced cell adhesion in human U937 cells assessed as reduction in cell adhesion to HT-29 cells at 1000 uM relative to control. It counts as functional. The conditions noted are these: U-937.
A short description of assay [10]: Inhibition of IL-6-induced cell adhesion in human U937 cells assessed as reduction in cell adhesion to HT-29 cells at 1000 uM relative to control. The conditions noted are these: U-937. It counts as functional.
In assay [11] the test system is Rattus norvegicus. Description: Anti-colitis activity against TNBS-induced rat model of colitis assessed as increase in colon weight at 300 mg/kg, po administered for 5 days and measured on day 5. The settings on record: time 5.0 day. In kind it is functional, organism-based. In outline: as §1
For assay [12], the system named is Rattus norvegicus. Nature of the assay: Anti-colitis activity against TNBS-induced rat model of colitis assessed as decrease in MPO level in colon at 300 mg/kg, po administered for 5 days and measured on day 5. In kind it is functional, organism-based. The settings on record: time 5.0 day. In outline: as §1
In assay [13] the test system is Rattus norvegicus. Nature of the assay: Anti-colitis activity against TNBS-induced rat model of colitis assessed as increase in colon length at 300 mg/kg, po administered for 5 days and measured on day 5. It counts as functional, organism-based. The conditions noted are these: time 5.0 day. In outline: as §1
Assay [14] deals with Rattus norvegicus. Nature of the assay: Anti-colitis activity against TNBS-induced rat model of colitis assessed as decrease in adhesion at 300 mg/kg, po administered for 5 days and measured on day 5. It counts as functional, organism-based. The settings on record: time 5.0 day. Put shortly:
as §1

The subject of assay [15] is Rattus norvegicus. Description: Anti-colitis activity against TNBS-induced rat model of colitis assessed as increase in body weight at 300 mg/kg, po administered for 5 days and measured on day 5. In kind it is functional, organism-based. The conditions noted are these: time 5.0 day. Put shortly: as §1
Assay [16] concerns Rattus norvegicus. Description: Anti-colitis activity against TNBS-induced rat model of colitis assessed as decrease in congestion at 300 mg/kg, po administered for 5 days and measured on day 5. It counts as functional, organism-based. The conditions noted are these: time 5.0 day. In outline: as §1
The test system of assay [17] is Rattus norvegicus. Description: Anti-colitis activity against TNBS-induced rat model of colitis assessed as increase in body weight at 1 mg/kg, po administered for 5 days and measured on day 5. The conditions noted are these: time 5.0 day.
For assay [18], the system named is Rattus norvegicus. Description: Anti-colitis activity against TNBS-induced rat model of colitis assessed as decrease in adhesion at 1 mg/kg, po administered for 5 days and measured on day 5. In kind it is functional, organism-based. The conditions noted are these: time 5.0 day. In outline: as §1
In assay [19] the test system is Rattus norvegicus. Nature of the assay: Anti-colitis activity against TNBS-induced rat model of colitis assessed as increase in body weight at 1 mg/kg, po administered for 5 days and measured on day 5. It counts as functional, organism-based. The conditions noted are these: time 5.0 day. In outline: as §1
Assay [20] relates to Rattus norvegicus. Description: Anti-colitis activity against TNBS-induced rat model of colitis assessed as increase in colon weight at 1 mg/kg, po administered for 5 days and measured on day 5. It counts as functional, organism-based. The conditions noted are these: time 5.0 day. In outline:
as §1

Assay [21] relates to Rattus norvegicus. Nature of the assay: Anti-colitis activity against TNBS-induced rat model of colitis assessed as decrease in MPO level in colon at 1 mg/kg, po administered for 5 days and measured on day 5. The settings on record: time 5.0 day. In kind it is functional, organism-based. In outline:
as §1

For assay [22], the system named is Rattus norvegicus. Description: Anti-colitis activity against TNBS-induced rat model of colitis assessed as decrease in congestion at 1 mg/kg, po administered for 5 days and measured on day 5. In kind it is functional, organism-based. The conditions noted are these: time 5.0 day. In outline: as §1

Each structure is given as a SMILES string. The source made the active and inactive calls. The calls are words filed in the database; no cut-off is given here.

By inhibition is commonly meant the percentage by which the read-out fell short of the control.

As for `Cc1nc(NC(=O)C(Cl)c2ccccc2)c(C)c(C)c1O` (stereo not drawn), the inhibition at 1 µM came out at 22.5% in assay [1] and 36.6% in [2].

Turning to `C[C@@H]1CCN(C(=O)CC#N)C[C@@H]1N(C)c1ncnc2[nH]ccc12` [TOFACITINIB], the inhibition at 1 µM in assay [1] is 58.6%; in assay [2], 49.1%.

For `Cc1nc(NC(=O)COc2ccccc2)c(C)c(C)c1O`, the results for the inhibition at 1 µM in assay [1] and in [2] were 11.4% and 10.8%, respectively.

As to `CCCCCCCCCCCCCCCC(=O)Nc1nc(C)c(O)c(C)c1C`, the inhibition at 1 µM in [1] stood at 17.4%; in assay [2] it was 31.7%.

As to `Cc1nc(NC(=O)CCc2ccc(Cl)cc2)c(C)c(C)c1O`, the inhibition at 1 µM stood at 20.8% in [1] and 30.6% in [2].

`Cc1nc(NC(=O)/C=C/c2ccccc2)c(C)c(C)c1O`: the inhibition at 1 µM in assay [1] worked out at 14.2%; in [2], 25.2%.

With `Cc1nc(NC(=O)CCc2ccc(Cl)cc2Cl)c(C)c(C)c1O`, the inhibition at 1 µM in [1] turned out to be 35.9%; in assay [2], 41.5%.

With `Cc1nc(NC(=O)C(C)(C)C)c(C)c(C)c1O`, in [1], the inhibition at 1 µM came to 21.1%.

Regarding `Cc1nc(NC(=O)CC(C)CC(C)(C)C)c(C)c(C)c1O` (stereo not drawn), in assay [1], the inhibition at 1 µM came to 46.3%.

As for `Cc1ccccc1CCC(=O)Nc1nc(C)c(O)c(C)c1C`, the inhibition at 1 µM in assay [1] amounted to 12.9%; in assay [2], 20.2%.

For `CCCCCCCCCCCC(=O)Nc1nc(C)c(O)c(C)c1C`, the inhibition at 1 µM in [1] was 44.3%.

`CCCCCCCC(=O)Nc1nc(C)c(O)c(C)c1C`: the results for the inhibition at 1 µM in assay [1] and in assay [2] were 54.8% and 61.5%, respectively.

For `Cc1nc(NC(=O)C(Cl)Cl)c(C)c(C)c1O`, in assay [1], the inhibition at 1 µM is 52.7%.

`CC(=O)OCC(=O)Nc1nc(C)c(O)c(C)c1C`: the figures for the inhibition at 1 µM in [1] and in assay [2] were 9.7% and 6.8%, respectively.

On to `Cc1nc(NC(=O)Cc2ccccc2)c(C)c(C)c1O`, for which the figures for the inhibition at 1 µM in assay [1] and in [2] were 50.2% and 56.6%, respectively.

With `Cc1nc(NC(=O)Cc2ccc(F)cc2)c(C)c(C)c1O`, the inhibition at 1 µM in assay [1] was determined as 18.1%; in assay [2], 7.2%.

On to `C=CCC(=O)Nc1nc(C)c(O)c(C)c1C`, for which the values for the inhibition at 1 µM in assay [1] and in assay [2] were 21.3% and 31.9%, respectively.

For `Cc1nc(NC(=O)C2CCCCC2)c(C)c(C)c1O`, the inhibition at 1 µM in assay [1] was 56.7%.

Consider `Cc1nc(NC(=O)CCCCl)c(C)c(C)c1O`, for which the inhibition at 1 µM in assay [1] came to 17.8%.

On to `CC(=O)Nc1nc(C)c(O)c(C)c1C`, for which the result in the assay with Rattus norvegicus [3], in the assay on Rattus norvegicus [4], in the assay with Rattus norvegicus [5], with Rattus norvegicus [7] and with Rattus norvegicus [8] was Active. The inhibition at 1 µM was determined as 47.2% in [1] and 56% in assay [2]. Further, in the assay with Rattus norvegicus [6], the Activity entry was “Dose-Dependent Effect”.

Take `Cc1nc(NC(=O)C(C)C)c(C)c(C)c1O`: the inhibition at 1 µM was 53.9% in [1] and 64.2% in [2].

`Nc1ccc(O)c(C(=O)O)c1` [MESALAMINE]: the inhibition at 1000 µM in [9] came to 9.9%; in [10], 1.7%.

On to `CCCC(=O)Nc1nc(C)c(O)c(C)c1C`, for which the values for the inhibition at 1 µM in assay [1] and in assay [2] were 17.5% and 10%, respectively.

As to `Cc1nc(NC(=O)C2CCCC2)c(C)c(C)c1O`, the inhibition at 1 µM in assay [1] amounted to 34.8%.

`Cc1nc(NC(=O)CCc2ccccc2Br)c(C)c(C)c1O`: the inhibition at 1 µM amounted to 22% in assay [1] and 35.3% in assay [2].

For the compound `O=C(O)c1cc(/N=N/c2ccc(S(=O)(=O)Nc3ccccn3)cc2)ccc1O`, the outcome in the assay with Rattus norvegicus [11], with Rattus norvegicus [12], with Rattus norvegicus [13], in the assay on Rattus norvegicus [14], in the assay on Rattus norvegicus [15] and with Rattus norvegicus [16] was Active.

As for `Cc1nc(NC(=O)CCc2ccccc2)c(C)c(C)c1O`, the inhibition at 1 µM in assay [1] is 69.6%. Further, the outcome in the assay on Rattus norvegicus [17], in the assay with Rattus norvegicus [18], in the assay on Rattus norvegicus [19], with Rattus norvegicus [20], in the assay on Rattus norvegicus [21] and with Rattus norvegicus [22] was Active.

As to `Cc1nc(NC(=O)CC(C)C)c(C)c(C)c1O`, the inhibition at 1 µM stood at 48% in assay [1] and 52.3% in [2].

With `Cc1nc(NC(=O)Cc2cccc(Br)c2)c(C)c(C)c1O`, the inhibition at 1 µM amounted to 9.2% in assay [1] and 6.2% in assay [2].

Take `Cc1nc(NC(=O)CCc2ccccc2F)c(C)c(C)c1O`: the inhibition at 1 µM in assay [1] was found to be 18%; in assay [2], 13.9%.

The values above are taken from ChEMBL document CHEMBL4819105, “Synthesis and activity of N-(5-hydroxy-3,4,6-trimethylpyridin-2-yl)acetamide analogues as anticolitis agents via dual inhibition of TNF-α- and IL-6-induced cell adhesions” (2021).
